From ChEMBL document CHEMBL3352196, “Synthesis, structural characterization and effect on human granulocyte intracellular cAMP levels of abscisic acid analogs” (Bioorg Med Chem, 2015)
pIC50: −log10 of the molar value. Activity calls are given as the source filed them. The calls are words filed in the database; no cut-off is given here.

Columns and labels:
Homo sapiens [1] = species: Homo sapiens; assay: Inhibition of 1 uM ABA-induced Increase in intracellular cAMP level in human granulocytes at 50 uM incubated for 1 min at 25 degC; format: functional, cell-based
Method in brief: (§1)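 Cells were rested overnight, then resuspended at 1.5 × 10⁷/ml in HBSS containing Ca and Mg. After a 5 min preincubation at 25 °C with Ro-20-1724 (PDE inhibitor), aliquots received ABA with or without analog for 1 min at 25 °C; untreated cells were the control. Cold perchloric acid ended the reaction; lysate was spun, neutralized with K2CO3 to pH 7.5, and cleared of KClO4. cAMP was measured by [³H]-cAMP radioimmunoassay and given as increase over control.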

Homo sapiens [2] = species: Homo sapiens; assay: Increase in intracellular cAMP level in human granulocytes at 1 to 50 uM incubated for 1 min at 25 degC; format: functional, cell-based
Method in brief: (§2)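 Human granulocytes were rested overnight after purification, pelleted at 200×g for 5 min, and resuspended at 1.5 × 10⁷/ml in HBSS with Ca and Mg. Cells were preincubated 5 min at 25 °C with the PDE inhibitor Ro-20-1724, then given analog alone for 1 min at 25 °C. Perchloric acid at 4 °C stopped the reaction, and supernatant was neutralized to pH 7.5 with K2CO3. cAMP was read by [³H]-cAMP competitive radioimmunoassay and reported relative to untreated cells.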

LanC-like protein 2 = target: T1, LanC-like protein 2 (Homo sapiens, UniProt Q9NS86); assay: Inhibition of ABA binding to LANCL2 (unknown origin)
T1 sequence (Q9NS86 whole entry): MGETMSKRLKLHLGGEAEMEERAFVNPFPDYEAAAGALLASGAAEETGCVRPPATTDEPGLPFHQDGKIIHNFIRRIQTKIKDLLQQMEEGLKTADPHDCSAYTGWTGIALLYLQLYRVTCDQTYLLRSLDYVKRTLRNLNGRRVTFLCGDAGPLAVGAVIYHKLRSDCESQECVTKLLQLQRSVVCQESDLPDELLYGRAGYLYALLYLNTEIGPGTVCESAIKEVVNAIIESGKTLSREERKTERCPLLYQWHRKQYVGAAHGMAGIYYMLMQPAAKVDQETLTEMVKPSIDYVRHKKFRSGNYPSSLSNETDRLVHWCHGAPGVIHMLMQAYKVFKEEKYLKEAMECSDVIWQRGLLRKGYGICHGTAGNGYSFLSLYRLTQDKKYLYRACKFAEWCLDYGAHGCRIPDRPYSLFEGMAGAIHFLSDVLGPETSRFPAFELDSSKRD

[3] = Inhibition of 1 uM ABA-induced Increase in intracellular cAMP level in human granulocytes incubated for 1 min at 25 degC; format: functional, cell-based; method in brief: as §1
Homo sapiens [4] = species: Homo sapiens; assay: Increase in intracellular cAMP level in human granulocytes at 1 to 10 uM incubated for 1 min at 25 degC; format: functional, cell-based; method in brief: as §2
Homo sapiens [5] = species: Homo sapiens; assay: Increase in intracellular cAMP level in human granulocytes at 50 uM incubated for 1 min at 25 degC; format: functional, cell-based; method in brief: as §2
Homo sapiens [6] = species: Homo sapiens; assay: (§3) Increase in intracellular cAMP level in human granulocytes at 1 uM incubated for 1 min at 25 degC; format: functional; method in brief: as §2
Homo sapiens [7] = species: Homo sapiens; assay: Potentiation of 1 uM ABA-induced Increase in intracellular cAMP level in human granulocytes at 50 uM incubated for 1 min at 25 degC; format: functional, cell-based; method in brief: as §1
Homo sapiens [8] = species: Homo sapiens; assay: Inhibition of 1 uM ABA-induced Increase in intracellular cAMP level in human granulocytes at 1 to 10 uM incubated for 1 min at 25 degC; format: functional, cell-based; method in brief: as §1
[9] = as §3; format: functional; method in brief: as §2

Structure (SMILES)	inhibition (Homo sapiens [1])	Activity (Homo sapiens [2])	also measured
COC(=O)/C=C(C)\C=C\c1c(C)cc(OC(C)=O)c(C)c1C	inactive	inactive	
CC(=C/C(=O)O)/C=C/C1(O)C(C)(C)CC(=O)C2OC21C (racemic)	Active		pIC50 (LanC-like protein 2): 8.18; pIC50 [3]: 9.15
CC(=O)/C=C/C12OC1(C)CCCC2(C)C (racemic)	inactive		Activity (Homo sapiens [4]): inactive; Activity (Homo sapiens [5]): Active
CC(=O)OC1C=C(C)C(O)(/C=C/C(C)=C\C(=O)O)C(C)(C)C1 (racemic)		Active	
CC1=CC(=O)CC(C)(C)C1(O)/C=C/C(C)=C\C(=O)Nc1ccc(N)cc1 (racemic)	inactive	inactive	
CC1=CC(=O)CC(C)(C)C1(O)/C=C/C(C)=C\C(=O)Nc1ccccc1 (racemic)		Active	Activity (Homo sapiens [6]): Active
CC1=CC(=O)CC(C)(C)C1(O)/C=C/C(C)=C\C(=O)OC(C)(C)C (racemic)		Active	Activity (Homo sapiens [7]): inactive
CC1=CC(=O)CC(C)(C)C1(O)/C=C/C(C)=C\C(=O)OCC(=O)OC(C)(C)C (racemic)			Activity (Homo sapiens [4]): Active; Activity (Homo sapiens [6]): Active
CC1=CC(=O)CC(C)(C)C1(O)/C=C/C(C)=C\C(=O)OCC(=O)OCC(=O)O (racemic)	Active		inhibition (Homo sapiens [8]): inactive; Activity (Homo sapiens [5]): inactive
CC1=CC(=O)CC(C)(C)C1(O)/C=C/C(C)=C\CO (racemic)		Active	
CC1=CC(=O)O/C1=C\C1(O)C(C)=CC(=O)CC1(C)C (racemic)		Active	
CC1=CC(O)CC(C)(C)C1(O)/C=C/C(C)=C\C(=O)O (racemic)		Active	
CC1=CC(O)CC(C)(C)C1(O)/C=C/C(C)=C\C(=O)OCC(=O)OC(C)(C)C (racemic)	inactive	inactive	
CC1=CC(O)CC(C)(C)C1(O)/C=C/C(C)=C\CO (racemic)		Active	
CCN(CC)C(=O)/C=C(C)\C=C\C1(O)C(C)=CC(=O)CC1(C)C (racemic)		Active	
COC(=O)/C=C(C)\C=C\C1(O)C(C)=CC(=O)CC1(C)C (racemic)		Active	Activity (Homo sapiens [7]): Active
COC(=O)/C=C(C)\C=C\C1(O)C(C)=CC(O)CC1(C)C (racemic)	inactive	inactive	
COc1ccc(NC(=O)/C=C(C)\C=C\C2(O)C(C)=CC(=O)CC2(C)C)cc1 (racemic)		Active	Activity (Homo sapiens [6]): Active
CC1=CC(=O)CC(C)(C)[C@@]1(O)/C=C/C(C)=C\C(=O)O (racemic) [(+)-ABSCISIC ACID]			Activity [9]: 35%
